Results published in ChEMBL document CHEMBL1124759, “Fluoronaphthyridines and quinolones as antibacterial agents. 2. Synthesis and structure-activity relationships of new 1-tert-butyl 7-substituted derivatives” (J Med Chem, 1990).
Converted amounts (≈) assume the structure as drawn.

What was measured:
Enterobacter cloacae = assay: In vitro minimum inhibitory concentration (MIC) against Enterobacter cloacae A 9656 at 37 degrees C for 18 h.; type: functional
Serratia marcescens = assay: In vitro minimum inhibitory concentration (MIC) against Serratia marcescens A 20019 at 37 degrees C for 18 hr; type: functional
How it was run: (§1)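 Two-fold serial broth dilution in nutrient broth. Inoculum adjusted to 10^6 cfu/mL. Compounds tested from 0.0005 to 250 µg/mL.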

Escherichia coli [1] = assay: In vitro minimum inhibitory concentration (MIC) against Escherichia coli A 15119 at 37 degrees C for 18 h.; type: functional; how it was run: as §1
Pseudomonas aeruginosa [2] = assay: In vitro minimum inhibitory concentration (MIC) against Pseudomonas aeruginosa A 9843 at 37 degree C for 18 h; type: functional; how it was run: as §1
Staphylococcus aureus [3] = assay: In vitro minimum inhibitory concentration (MIC) against Staphylococcus aureus Smith A 9537 at 37 degrees C for 18 hr; type: functional; how it was run: as §1
Enterococcus faecalis = assay: In vitro minimum inhibitory concentration (MIC) against Enterococcus faecalis A 9808 at 37 degrees C for 18 h.; type: functional; how it was run: as §1
Klebsiella pneumoniae [4] = assay: In vitro minimum inhibitory concentration (MIC) against Klebsiella pneumoniae A 9664 at 37 degrees C for 18 h.; type: functional; how it was run: as §1
Morganella morganii = assay: In vitro minimum inhibitory concentration (MIC) against Morganella morganii A 15153 at 37 degrees C for 18 h.; type: functional; how it was run: as §1
Enterococcus faecium = assay: In vitro minimum inhibitory concentration (MIC) against Enterococcus faecium A 24885 at 37 degrees C for 18 h.; type: functional; how it was run: as §1
Klebsiella pneumoniae [5] = assay: Efficacy on systematic infections against Klebsiella pneumoniae A 9664 after oral administration in mice; type: functional; conditions: read-out: PD50
How it was run: (§2)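 Mice given compound orally after lethal systemic infection. Read-out is the oral dose protecting 50% of mice from death (PD50), reported in mg/kg.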

[6] = Tested for aqueous solubility; conditions: aqueous medium
Pseudomonas aeruginosa [7] = assay: Efficacy on systematic infections against Pseudomonas aeruginosa A 9843 after oral administration in mice; type: functional; conditions: read-out: PD50; how it was run: as §2
Staphylococcus aureus [8] = assay: Efficacy on systematic infections against Staphylococcus aureus A 9537 after oral administration in mice; type: functional; conditions: read-out: PD50; how it was run: as §2
Pseudomonas aeruginosa [9] = assay: In vitro minimum inhibitory concentration (MIC) against Pseudomonas aeruginosa A 9843 at 37 degrees C for 18 h; type: functional; how it was run: as §1
Escherichia coli [10] = assay: Efficacy on systematic infections against Escherichia coli A 15119 after oral administration in mice; type: functional; conditions: read-out: PD50; how it was run: as §2

SMILES	MIC (Enterobacter cloacae) [µg/mL]	MIC (Serratia marcescens) [µg/mL]	MIC (Escherichia coli [1]) [µg/mL]	MIC (Pseudomonas aeruginosa [2]) [µg/mL]	MIC (Staphylococcus aureus [3]) [µg/mL]	MIC (Enterococcus faecalis) [µg/mL]	MIC (Klebsiella pneumoniae [4]) [µg/mL]	MIC (Morganella morganii) [µg/mL]	MIC (Enterococcus faecium) [µg/mL]	ED50 (Klebsiella pneumoniae [5]) [mg/kg]	solubility [6] [µg/mL]	ED50 (Pseudomonas aeruginosa [7]) [mg/kg]	ED50 (Staphylococcus aureus [8]) [mg/kg]	MIC (Pseudomonas aeruginosa [9]) [µg/mL]	ED50 (Escherichia coli [10]) [mg/kg]
CC(C)(C)n1cc(C(=O)O)c(=O)c2cc(F)c(N3CCNC(c4ccccc4)C3)cc21.CS(=O)(=O)O (configuration not stated)	0.13	2	0.06	1	0.06	0.5	0.25	0.5	4						
CC1CN(c2cc3c(cc2F)c(=O)c(C(=O)O)cn3C(C)(C)C)CCN1 (configuration not stated)	0.03 (≈ 0.083 µM)	0.5 (≈ 1.38 µM)	0.008 (≈ 0.0221 µM)		0.06 (≈ 0.166 µM)	1 (≈ 2.77 µM)	0.015 (≈ 0.0415 µM)	0.5 (≈ 1.38 µM)	4 (≈ 11.1 µM)	5.4	1560 (≈ 4320 µM)	25	5.4	1 (≈ 2.77 µM)	
CNC1CCN(c2nc3c(cc2F)c(=O)c(C(=O)O)cn3C(C)(C)C)C1 (configuration not stated)	0.06 (≈ 0.166 µM)	1 (≈ 2.76 µM)	0.06 (≈ 0.166 µM)	2 (≈ 5.52 µM)	0.06 (≈ 0.166 µM)	0.5 (≈ 1.38 µM)	0.13 (≈ 0.359 µM)	0.5 (≈ 1.38 µM)	8 (≈ 22.1 µM)						
CC(C)(C)n1cc(C(=O)O)c(=O)c2cc(F)c(N3CCNC(CF)C3)cc21 (configuration not stated)	0.13 (≈ 0.343 µM)	1 (≈ 2.64 µM)	0.25 (≈ 0.659 µM)	4 (≈ 10.5 µM)	0.13 (≈ 0.343 µM)	2 (≈ 5.27 µM)	0.13 (≈ 0.343 µM)	0.5 (≈ 1.32 µM)	8 (≈ 21.1 µM)						
CS(=O)(=O)O.C[C@H]1CN(c2nc3c(cc2F)c(=O)c(C(=O)O)cn3C(C)(C)C)C[C@H]1N	0.13	0.25	0.25	0.5	0.015	0.13	0.03	0.5	1	4.1		9	1.6		2.4
CC(C)(C)n1cc(C(=O)O)c(=O)c2cc(F)c(N3CCC(CN)C3)cc21 (configuration not stated)	0.25 (≈ 0.692 µM)	2 (≈ 5.53 µM)	0.25 (≈ 0.692 µM)	0.5 (≈ 1.38 µM)	0.03 (≈ 0.083 µM)	0.25 (≈ 0.692 µM)	0.25 (≈ 0.692 µM)	2 (≈ 5.53 µM)	0.5 (≈ 1.38 µM)						
CC(C)(C)n1cc(C(=O)O)c(=O)c2cc(F)c(N3CCNC(c4ccccc4)C3)nc21.CS(=O)(=O)O (configuration not stated)	0.06	2	0.06	4	0.03	1	0.06	1	8						
CC1CN(c2nc3c(cc2F)c(=O)c(C(=O)O)cn3C(C)(C)C)CCN1C (configuration not stated)	0.06 (≈ 0.159 µM)	1 (≈ 2.66 µM)	0.03 (≈ 0.0797 µM)	4 (≈ 10.6 µM)	0.13 (≈ 0.345 µM)	1 (≈ 2.66 µM)	0.13 (≈ 0.345 µM)	1 (≈ 2.66 µM)	4 (≈ 10.6 µM)						
CC(C)(C)n1cc(C(=O)O)c(=O)c2cc(F)c(N3C[C@@H]4C[C@H]3CN4)cc21	0.5 (≈ 1.39 µM)	2 (≈ 5.56 µM)	2 (≈ 5.56 µM)	1 (≈ 2.78 µM)	0.25 (≈ 0.696 µM)	4 (≈ 11.1 µM)	0.5 (≈ 1.39 µM)	1 (≈ 2.78 µM)	16 (≈ 44.5 µM)			23	10		
CC[C@H]1CN(c2nc3c(cc2F)c(=O)c(C(=O)O)cn3C(C)(C)C)C[C@@H]1N.CS(=O)(=O)O	0.03	0.25	0.03	1	0.015	0.13	0.06	0.25	2						
CN1CCN(c2cc3c(cc2F)c(=O)c(C(=O)O)cn3C(C)(C)C)CC1.Cl	0.25	1	0.03		0.03	4	0.25	0.25	16					0.5	
CN1C2CCC1CN(c1nc3c(cc1F)c(=O)c(C(=O)O)cn3C(C)(C)C)C2.CS(=O)(=O)O	0.25	2	0.5	4	0.25	2	0.1	2	16						
CC(C)(C)n1cc(C(=O)O)c(=O)c2cc(F)c(N3CCC(CN)C3)nc21 (configuration not stated)	0.5 (≈ 1.38 µM)	2 (≈ 5.52 µM)	0.5 (≈ 1.38 µM)	1 (≈ 2.76 µM)	0.03 (≈ 0.0828 µM)	0.25 (≈ 0.69 µM)	0.25 (≈ 0.69 µM)	1 (≈ 2.76 µM)	2 (≈ 5.52 µM)						
CC(C)(C)n1cc(C(=O)O)c(=O)c2cc(F)c(N3C4CCC3CNC4)nc21.CS(=O)(=O)O	0.25	0.5	0.06	2	0.06	0.5	0.13	0.5	4						
CCNCC1CCN(c2cc3c(cc2F)c(=O)c(C(=O)O)cn3C(C)(C)C)C1 (configuration not stated)	0.5 (≈ 1.28 µM)	8 (≈ 20.5 µM)	0.25 (≈ 0.642 µM)	8 (≈ 20.5 µM)	0.06 (≈ 0.154 µM)	0.5 (≈ 1.28 µM)	1 (≈ 2.57 µM)	2 (≈ 5.14 µM)	4 (≈ 10.3 µM)						
CN1CCN(c2nc3c(cc2F)c(=O)c(C(=O)O)cn3C(C)(C)C)CC1	0.06 (≈ 0.166 µM)	0.25 (≈ 0.69 µM)	0.06 (≈ 0.166 µM)		0.06 (≈ 0.166 µM)	2 (≈ 5.52 µM)	0.06 (≈ 0.166 µM)	0.5 (≈ 1.38 µM)	0.5 (≈ 1.38 µM)					1 (≈ 2.76 µM)	
CC(C)(C)n1cc(C(=O)O)c(=O)c2cc(F)c(N3CC4CCC(C3)N4)nc21.CS(=O)(=O)O	0.25	1	0.13	4	0.06	1	0.13	0.5	4						
CC(C)(C)n1cc(C(=O)O)c(=O)c2cc(F)c(N3C[C@@H]4C[C@H]3CN4)nc21	0.25 (≈ 0.694 µM)	2 (≈ 5.55 µM)	0.13 (≈ 0.361 µM)	0.5 (≈ 1.39 µM)	0.13 (≈ 0.361 µM)	1 (≈ 2.77 µM)	0.13 (≈ 0.361 µM)	0.13 (≈ 0.361 µM)	4 (≈ 11.1 µM)	10.8		14	0.5		4
CC[C@H]1CN(c2nc3c(cc2F)c(=O)c(C(=O)O)cn3C(C)(C)C)C[C@H]1N.Cl	0.06	0.5	0.13	1	0.015	0.25	0.13	0.5	2						
CC(C)(C)n1cc(C(=O)O)c(=O)c2cc(F)c(N3C[C@@H](N)[C@H](F)C3)nc21.CS(=O)(=O)O	0.5	0.5	0.5	2	0.003	0.25	0.5	0.5	2						
CC(C)(C)n1cc(C(=O)O)c(=O)c2cc(F)c(N3CCC(N)C3)cc21.Cl (configuration not stated)	0.13	1	0.06	1	0.03	0.25	0.25	0.5	2	23	70	19.9	8.2		5.4
CC(C)(C)n1cc(C(=O)O)c(=O)c2cc(F)c(N3C[C@@H](CN)[C@H](F)C3)nc21.CS(=O)(=O)O	0.06	1	0.06	0.5	0.004	0.03	0.13	0.5	0.25			18	0.8		
CC(C)(C)n1cc(C(=O)O)c(=O)c2cc(F)c(N3CC4CCC3CN4)cc21 (configuration not stated)	0.25 (≈ 0.669 µM)	2 (≈ 5.36 µM)	0.5 (≈ 1.34 µM)	2 (≈ 5.36 µM)	0.13 (≈ 0.348 µM)	1 (≈ 2.68 µM)	0.25 (≈ 0.669 µM)	1 (≈ 2.68 µM)	4 (≈ 10.7 µM)						
CN(C)C1CCN(c2nc3c(cc2F)c(=O)c(C(=O)O)cn3C(C)(C)C)C1 (configuration not stated)	1 (≈ 2.66 µM)	1 (≈ 2.66 µM)	0.25 (≈ 0.664 µM)	1 (≈ 2.66 µM)	0.03 (≈ 0.0797 µM)	0.5 (≈ 1.33 µM)	0.13 (≈ 0.345 µM)	0.5 (≈ 1.33 µM)	8 (≈ 21.3 µM)						
CC(C)(C)n1cc(C(=O)O)c(=O)c2cc(F)c(N3CC4CCC3CN4)nc21 (configuration not stated)	0.06 (≈ 0.16 µM)	1 (≈ 2.67 µM)	0.13 (≈ 0.347 µM)	1 (≈ 2.67 µM)	0.03 (≈ 0.0801 µM)	0.5 (≈ 1.34 µM)	0.13 (≈ 0.347 µM)	1 (≈ 2.67 µM)	2 (≈ 5.34 µM)						
CC(C)(C)n1cc(C(=O)O)c(=O)c2cc(F)c(N3CCC(N)C3)nc21.CS(=O)(=O)O (configuration not stated)	0.13	0.25	0.13	2	0.015	0.25	0.25	1	1	2.1		3.5	1.4		1.4
CC(C)(C)n1cc(C(=O)O)c(=O)c2cc(F)c(N3C[C@@H](CN)[C@@H](F)C3)nc21	0.25 (≈ 0.657 µM)	0.5 (≈ 1.31 µM)	0.06 (≈ 0.158 µM)	0.5 (≈ 1.31 µM)	0.015 (≈ 0.0394 µM)	0.13 (≈ 0.342 µM)	0.25 (≈ 0.657 µM)	0.5 (≈ 1.31 µM)	1 (≈ 2.63 µM)	18		18	4.5		18
